Assay results published in ChEMBL document CHEMBL3085663, “Hypoxia-targeting carbonic anhydrase IX inhibitors by a new series of nitroimidazole-sulfonamides/sulfamides/sulfamates” (J Med Chem, 2013).
Calls of active or inactive are those of the source. The calls are words filed in the database; no cut-off is given here.

Key:
HT-29 [1] = test: Reduction in hypoxia-induced extracellular acidosis in human HT-29 cells at 1 mM after 24 hrs; format: functional, cell-based
Method in brief: (§1)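 Exponentially growing HT-29 or HeLa cells were cultured in DMEM with 10% FBS, under hypoxia (0.2% O₂, 5% CO₂, balance N₂) or normoxia (20% O₂, 5% CO₂). Compounds were added in medium with 1% DMSO at final 0.1 or 1 mM. Medium pH was measured before and immediately after incubation, reported as ΔpHe, as mean ± SD of at least three independent experiments.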

HeLa [2] = test: Reduction in hypoxia-induced extracellular acidosis in human HeLa cells at 1 mM after 24 hrs; format: functional, cell-based; method in brief: as §1
Carbonic anhydrase 9 = Carbonic anhydrase 9 (Homo sapiens, UniProt Q16790); test: Inhibition of recombinant human catalytic domain of carbonic anhydrase-9 preincubated for 15 mins by stopped-flow CO2 hydration assay
Carbonic anhydrase 12 = Carbonic anhydrase 12 (Homo sapiens, UniProt O43570); test: Inhibition of recombinant human catalytic domain of carbonic anhydrase-12 preincubated for 15 mins by stopped-flow CO2 hydration assay
Carbonic anhydrase 2 = Carbonic anhydrase 2 (Homo sapiens, UniProt P00918); test: Inhibition of full length human cytosolic carbonic anhydrase-2 preincubated for 15 mins by stopped-flow CO2 hydration assay
Carbonic anhydrase 1 = Carbonic anhydrase 1 (Homo sapiens, UniProt P00915); test: Inhibition of full length human cytosolic carbonic anhydrase-1 preincubated for 15 mins by stopped-flow CO2 hydration assay
Mus musculus [3] = test: Toxicity in NMRI-nu mouse xenografted with HT-29 cells assessed as body weight loss at 5 mg/kg, iv administered on day 3 for 3 weeks; format: organism-based; set-up: dose 5 mg/kg, route intravenous; conditions: in vivo, 504 h
HT-29 [4] = test: Antitumor activity against human HT-29 cells xenografted in NMRI-nu mouse assessed as time to reach 4x starting volume of tumor at 5 mg/kg, iv administered on day 3 for 3 weeks (reference value: 14.07 days); format: functional
Method in brief: (§2)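 HT-29 cells in Matrigel were injected s.c. into the lateral flank of adult NMRI-nu mice (28−32 g). Dosing started at a tumour volume of 250 mm³ and was given i.v. One arm received 10 mg/kg daily for 3 days in 0.9% NaCl with 1% DMSO via the lateral tail vein. The other arm received 5 mg/kg at day 3. The schedule was repeated over 3 weeks. Read-out was time to reach 4× starting tumour volume against vehicle.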

HT-29 [5] = test: Antitumor activity against human HT-29 cells xenografted in NMRI-nu mouse assessed as tumor growth inhibition at 5 mg/kg, iv administered on day 3 for 3 weeks; format: functional, organism-based; set-up: dose 5 mg/kg; method in brief: as §2
HeLa [6] = test: Reduction in hypoxia-induced extracellular acidosis in human HeLa cells at 0.1 to 1 mM after 24 hrs; format: functional, cell-based; method in brief: as §1
Mus musculus [7] = test: Toxicity in NMRI-nu mouse xenografted with HT-29 cells assessed as body weight loss at 10 mg/kg, iv administered 3 days per week for 3 weeks; format: organism-based; set-up: dose 10 mg/kg, route intravenous; conditions: in vivo
HT-29 [8] = test: Antitumor activity against human HT-29 cells xenografted in NMRI-nu mouse assessed as time to reach 4x starting volume of tumor at 10 mg/kg, iv administered 3 days per week for 3 weeks (reference value: 14.07 days); format: functional; method in brief: as §2
HT-29 [9] = test: Antitumor activity against human HT-29 cells xenografted in NMRI-nu mouse assessed as tumor growth inhibition at 10 mg/kg, iv administered 3 days per week for 3 weeks; format: functional, organism-based; set-up: dose 10 mg/kg; method in brief: as §2
HeLa [10] = test: Reduction in hypoxia-induced extracellular acidosis in human HeLa cells after 24 hrs; format: functional, cell-based; method in brief: as §1
HT-29 [11] = test: Reduction in hypoxia-induced extracellular acidosis in human HT-29 cells after 24 hrs; format: functional, cell-based; method in brief: as §1

Chain of Carbonic anhydrase 1 (P00915 whole entry): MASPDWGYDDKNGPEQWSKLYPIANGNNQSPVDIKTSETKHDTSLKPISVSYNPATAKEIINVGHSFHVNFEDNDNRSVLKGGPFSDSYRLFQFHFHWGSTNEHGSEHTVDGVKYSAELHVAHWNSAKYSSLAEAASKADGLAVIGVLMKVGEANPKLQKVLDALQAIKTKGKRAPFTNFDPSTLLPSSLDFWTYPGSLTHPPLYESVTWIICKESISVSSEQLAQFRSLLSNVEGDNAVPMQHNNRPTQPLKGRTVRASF
Chain of Carbonic anhydrase 12 (O43570 whole entry, the tested form may be a part): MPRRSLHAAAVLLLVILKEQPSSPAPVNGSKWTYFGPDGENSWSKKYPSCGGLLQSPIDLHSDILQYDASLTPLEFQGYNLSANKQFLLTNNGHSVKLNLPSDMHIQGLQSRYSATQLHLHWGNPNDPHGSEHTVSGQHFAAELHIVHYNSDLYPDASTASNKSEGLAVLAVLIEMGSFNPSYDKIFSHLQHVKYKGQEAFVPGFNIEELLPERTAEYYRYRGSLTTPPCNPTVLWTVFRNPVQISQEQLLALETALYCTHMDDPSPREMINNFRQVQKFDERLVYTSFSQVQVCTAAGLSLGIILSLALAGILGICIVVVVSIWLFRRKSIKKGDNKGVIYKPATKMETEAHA

Compound	Activity (HT-29 [1])	Activity (HeLa [2])	Ki (Carbonic anhydrase 9)	further results
Cc1ncc([N+](=O)[O-])n1CCNC(=S)Nc1ccc(S(N)(=O)=O)cc1	Active	Active	7.3 nM	–
CS(=O)(=O)NCCn1ccnc1[N+](=O)[O-]	–	–	> 20000 nM	Ki (Carbonic anhydrase 12): > 20000 nM; Ki (Carbonic anhydrase 2): > 20000 nM; Ki (Carbonic anhydrase 1): > 20000 nM
Cc1ncc([N+](=O)[O-])n1CCNS(C)(=O)=O	–	–	> 20000 nM	Ki (Carbonic anhydrase 12): > 20000 nM; Ki (Carbonic anhydrase 2): > 20000 nM; Ki (Carbonic anhydrase 1): > 20000 nM
NS(=O)(=O)c1ccc(CCNC(=O)Cn2ccnc2[N+](=O)[O-])cc1	–	–	8 nM	–
Cc1nccn1CCCNS(N)(=O)=O	–	–	21 nM	–
NS(=O)(=O)NCCn1ccnc1[N+](=O)[O-]	–	–	41 nM	–
COc1cccc2c1C(=O)c1c(O)c3c(c(O)c1C2=O)C[C@@](O)(C(=O)CO)C[C@@H]3O[C@H]1C[C@H](N)[C@H](O)[C@H](C)O1 [DOXORUBICIN]	–	–	–	Activity (Mus musculus [3]): Non-toxic; Time (HT-29 [4]): 23.39 days; TGI (HT-29 [5]): Active
Cc1ncc([N+](=O)[O-])n1CCNC(=S)NCCc1ccc(S(N)(=O)=O)cc1	Active	Active	8.3 nM	Activity (HeLa [6]): Active
Cc1ncc([N+](=O)[O-])n1CCOS(N)(=O)=O	Active	Active	–	–
Cc1ncc([N+](=O)[O-])n1CCNS(N)(=O)=O [DTP-348]	Active	Active	–	Activity (Mus musculus [7]): Non-toxic; Time (HT-29 [8]): 25.43 days; TGI (HT-29 [9]): Active; Activity (HeLa [10]): Dose-dependent effect; Activity (HT-29 [11]): Dose-dependent effect
Cc1ncc([N+](=O)[O-])n1CCNC(=S)NCc1ccc(S(N)(=O)=O)cc1	–	–	7.2 nM	–
